Screening results (PubChem)
Hits are enriched below; roughly 2.9% of the tested compounds scored in any of these assays.
Dynein cargo inh: dynein cargo transport inhibition. 3617.4 mouse cells, GR-EGFP nuclear translocation imaging; test concentration mostly 20 µM; stimulated with dexamethasone, 1 µM; active compounds read low. z-score, hits read low. actives 0.47% (n = 220,000). AID 1381;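 active means plate z-score of nuclear minus cytoplasmic receptor signal below a set negative limit, without overly bright fluorescence or cell loss, cut at about -3.5 in these data, passing the limit was not always enough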;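 further: z-score of nuclear minus cytoplasmic ring GR-EGFP intensity difference per well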
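Buffer or medium: tet-free, stripped-serum medium; reagent: dexamethasone at 1.0 µM final, 30 min; incubation: 48 h induction, 1 h compound, 30 min dex at 37 °C; measured by: formaldehyde fixation, Hoechst nuclear stain, 10x automated fluorescence imaging; read-out: nuclear-to-cytoplasmic GR-EGFP distribution per well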
MEKK2 WT-MEK5: raises or lowers MEK5 binding to wildtype human MEKK2 PB1 domain | Q9Y2U5 | bead flow cytometry, Alexa488-MEK5 binding to MEKK2 WT; actives lie on both sides | binding response (% of control), % at 10 µM | actives 1.1% (n = 290,000) | AID 1531; in the data active means binding response below about 67% or above about 130%; inconclusive means no clear call, values can overlap the other calls; inactive means in between
Beta2AR agonist: agonists of human beta-2 adrenergic receptor inducing internalization; P07550; actives 0.43% (n = 340,000); Am2.2-beta2AR cells, FAP receptor internalization, flow cytometry; response, % (test concentration not listed);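 active means response above a set limit, near 3 SD of response in nonfluorescent compounds, cut at about 42% in these data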
MEKK3 PB1 HTS: raises or lowers MEK5 binding to the human MEKK3 PB1 domain | actives 1.4% (n = 290,000) | binding response (% of control), % at 10 µM | bead-based flow cytometry, Alexa488-MEK5 binding to MEKK3; actives lie on both sides; 0 = blocked by unlabeled MEK5, 100 = vehicle | Q99759 | AID 1529;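 active means binding response more than 3 SD above or below the average of its plate-row segment, actives on both sides; inconclusive means wells at one plate position flagged as instrument error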;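 further: Alexa488 bead fluorescence after subtracting the streptavidin-only scavenger bead signal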
MEKK2mut PB1 HTS: signal of MEK5 binding to mutant human MEKK2 PB1 domain. percent response, % at 10 µM. actives 0.35% (n = 290,000). AID 1530. bead flow cytometry, Alexa488-MEK5 binding to MEKK2 mutant; in the data active means percent response above about 24%, passing the limit was not always enough
ATG4B inhibitor: inhibitors of human ATG4B cysteine protease; actives 0.51% (n = 340,000); inhibition, % at 8.33 µM; ATG4B cleavage of LC3-PLA2, NBD-HPC fluorescence, 1 h; Q9Y4P1; AID 504462; in the data active means inhibition above about 40%
Target sequence (Q9Y4P1 whole entry, looked up): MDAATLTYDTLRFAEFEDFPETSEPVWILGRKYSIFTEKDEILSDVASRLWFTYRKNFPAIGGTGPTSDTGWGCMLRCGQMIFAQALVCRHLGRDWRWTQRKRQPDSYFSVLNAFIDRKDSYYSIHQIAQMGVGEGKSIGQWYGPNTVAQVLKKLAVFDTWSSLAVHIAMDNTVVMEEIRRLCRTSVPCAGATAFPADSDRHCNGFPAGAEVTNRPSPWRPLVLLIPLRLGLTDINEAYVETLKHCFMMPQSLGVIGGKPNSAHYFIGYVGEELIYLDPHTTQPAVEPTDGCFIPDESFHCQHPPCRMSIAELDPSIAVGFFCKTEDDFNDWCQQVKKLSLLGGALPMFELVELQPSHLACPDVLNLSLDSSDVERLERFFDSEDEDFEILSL
Dynein confirm: dynein cargo transport inhibition, confirmation. 3617.4 GR-EGFP nuclear translocation imaging, dexamethasone-induced. calls only at 20 µM. actives 69% (n = 1,000). shares compounds with Dynein cargo inh;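 active means inhibition of receptor movement into the nucleus at or above a set limit in both runs, with normal cell brightness and cell count; inconclusive means limit reached in only one run, brightness and count normal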;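 further: dexamethasone at 1 µM final in well for 30 min; nuclear minus cytoplasmic GR-EGFP mean intensity difference in channel 2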
The depositor's hits bear a star; i = inactive; ? = inconclusive; . = not tested or not shown; + = active, no number.

SMILES | Dynein cargo inh | MEKK2 WT-MEK5 | Beta2AR agonist | MEKK3 PB1 HTS | MEKK2mut PB1 HTS | ATG4B inhibitor | Dynein confirm
C=CCOc1ccccc1CN1CCC(Oc2cc(C(=O)NC3CC3)ccc2OC)CC1 | . | 104.0 | -11.2 | 102.0 | 5.0 | -9.0 | .
O=P1(O)Cc2ccccc2-c2ccccc21 | . | . | -11.6 | . | . | -0.3 | .
CCC(=O)NCCn1c(C)cc2ccccc21 | -0.738 | 107.0 | -9.1 | 99.0 | 4.0 | -0.7 | .
CCOC(=O)c1c(NC(=O)/C=C\C(=O)O)sc(C)c1-c1ccccc1 | -3.52* | 90.0 | 1.4 | 82.0 | -1.0 | 5.5 | +
COc1ccc(NC(=O)c2oc3cc(C)c(C)cc3c2C)c(OC)c1 | -4.05* | 99.0 | -0.8 | 103.0 | 0.0 | -0.8 | i
COc1ccc(/C=C2\C(=O)N(c3nc(-c4ccc(Br)cc4)cs3)N=C2c2ccccc2)cc1 | -0.898 | . | . | . | . | . | .
COc1ccc(Br)cc1S(=O)(=O)n1nc(C)cc1C | . | 103.0 | -13.9 | 104.0 | 17.0 | -1.9 | .
CCN(CC)C(=O)c1ccc(/C=C/c2c[nH]c3ccccc23)[n+](C)c1 | 0.381 | 102.0 | -47.6 | 98.0 | -4.0 | -8.9 | .
C=CS(=O)(=O)c1ccc(Oc2ccc(S(=O)(=O)C=C)cc2)cc1 | -4.02* | 91.0 | 42.4* | 89.0 | -2.0 | 9.5 | +
Cc1cccc(C(=O)N(Cc2nc3ccccc3c(=O)[nH]2)C2CCCC2)c1 | -0.0973 | 89.0 | -6.7 | 100.0 | -11.0 | -3.9 | .
OC(CNCCc1ccc(Cl)cc1)COc1ccc2ccccc2c1 (stereo unspecified) | -8.18* | . | 14.3 | . | . | -15.2 | i
O=C(/C=C/c1ccc(N2CCCCC2)c([N+](=O)[O-])c1)c1ccc(O)cc1 | -3.66* | 93.0 | -7.3 | 100.0 | -6.0 | 0.6 | +
CC(C)C/C=C1\CCc2c([nH]c3ccccc23)C1=O | -0.694 | 96.0 | 21.4 | 102.0 | -3.0 | 0.0 | .
COc1ccc(NC(=O)/C(Cl)=C(/Cl)S(=O)Cc2ccccc2)cn1 (stereo unspecified) | -5.36* | 105.0 | 50.1* | 102.0 | 18.0 | -5.8 | +
COc1nsnc1NS(=O)(=O)c1ccc(NC(=S)NC(=O)c2cccnc2)cc1 | -1.21 | 94.0 | -1.3 | 91.0 | -12.0 | -0.4 | .
O=C(CN1CCN(S(=O)(=O)c2ccccc2[N+](=O)[O-])CC1)NC(=O)NCc1ccco1 | -3.63* | . | 0.2 | . | . | -8.2 | i
Cc1ccc(/C=C/C(=O)NC2CCS(=O)(=O)C2)cc1 (stereo unspecified) | 0.493 | 101.0 | 4.3 | 104.0 | 0.0 | -3.8 | .
COc1ccccc1C1Nc2cccc3cccc(c23)N1 | -4.69* | 99.0 | 10.4 | 100.0 | -9.0 | 9.1 | i
CC(=O)Nc1ccc(S(=O)(=O)N2CCN(Cc3cccs3)CC2)cc1 | -0.559 | 100.0 | 1.9 | 97.0 | -7.0 | -5.1 | .
N#C/C(=C/c1ccc(N2CCCCCC2)o1)c1ccc(F)cc1 | -3.81 | 100.0 | -156.9 | 100.0 | 7.0 | -3.6 | i
S=C(Nc1ccc(Cl)cc1)N1CCCCC1 | -0.965 | 108.0 | 2.2 | 105.0 | 0.0 | -1.5 | .
CCOC(=O)C1=C(Cc2ccc(OC)cc2)C(=O)c2ccccc2C1=O | -6.07 | . | -77.5 | . | . | 31.2 | +
O=S(=O)(CCSc1nc2ccccc2o1)c1nc2ccccc2s1 | -4.07* | . | -2.0 | . | . | -3.0 | +
COc1ccc(CS(=O)(=O)/C(Cl)=C(/Cl)C(=O)Nc2ccc(OC)nc2)cc1 | -4.58 | 104.0 | 48.2* | 105.0 | 9.0 | -8.5 | +
O=C1CCCC(=O)N1c1ccc(O)cc1 | -0.752 | 101.0 | 10.6 | 105.0 | 2.0 | -3.5 | .
